{
  "source": "ChEMBL document CHEMBL4038302",
  "about": "“Fibroblast Activation Protein α Activated Tripeptide Bufadienolide Antitumor Prodrug with Reduced Cardiotoxicity” (J Med Chem, 2017)",
  "key": {"[1]": {"biological_target": "T1, Prolyl endopeptidase FAP (Homo sapiens, UniProt Q12884)", "T1 sequence (Q12884 whole entry)": "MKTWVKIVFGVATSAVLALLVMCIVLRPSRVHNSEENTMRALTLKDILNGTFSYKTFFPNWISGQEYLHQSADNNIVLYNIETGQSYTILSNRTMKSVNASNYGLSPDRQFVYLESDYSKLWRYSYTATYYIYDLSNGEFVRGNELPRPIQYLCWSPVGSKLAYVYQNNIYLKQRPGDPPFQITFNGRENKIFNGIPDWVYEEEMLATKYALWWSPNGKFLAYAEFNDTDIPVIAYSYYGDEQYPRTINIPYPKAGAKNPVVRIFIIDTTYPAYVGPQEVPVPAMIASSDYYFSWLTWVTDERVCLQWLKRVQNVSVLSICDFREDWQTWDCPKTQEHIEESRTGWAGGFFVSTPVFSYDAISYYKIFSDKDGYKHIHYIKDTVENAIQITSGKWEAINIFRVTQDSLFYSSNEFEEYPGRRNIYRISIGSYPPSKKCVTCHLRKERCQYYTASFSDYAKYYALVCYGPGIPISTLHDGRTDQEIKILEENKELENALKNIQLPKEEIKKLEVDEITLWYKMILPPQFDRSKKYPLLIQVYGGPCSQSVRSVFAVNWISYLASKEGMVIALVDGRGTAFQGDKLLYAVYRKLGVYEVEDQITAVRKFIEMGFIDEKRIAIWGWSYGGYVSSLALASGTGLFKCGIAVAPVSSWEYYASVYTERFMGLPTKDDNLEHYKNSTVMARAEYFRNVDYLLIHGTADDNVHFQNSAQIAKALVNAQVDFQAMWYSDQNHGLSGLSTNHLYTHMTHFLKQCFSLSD", "test": "(§1) Prodrug activation assessed as Vmax for recombinant human FAP-alpha mediated (S)-((3S,5R,8R,9S,10S,11S,13R,14S,17R)-11,14-dihydroxy-10,13-dimethyl-12-oxo-17-(2-oxo-2H-pyran-5-yl)hexadecahydro-1H-cyclopenta[a]phenanthren-3-yl) 2-amino-3-phenylpropanoate formation after 90 mins by UPLC-MS/MS analysis", "conditions": "1.5 h", "summary_of_the_method": "(§2)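 Prodrug at 0.625–40 μmol/L incubated with rhFAPα at 0.45 μg/mL and internal standard in 0.2 mL PBS, pH 7.4, at 37 °C for 90 min. Quenched with MeCN and spun at 18 000g for 15 min; product measured by UPLC-MS/MS. S50 and Vmax fitted with an allosteric sigmoidal model; CLint = Vmax/S50. Three independent experiments.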"}, "[2]": {"biological_target": "T1, Prolyl endopeptidase FAP", "test": "as §1, with “as” for “as Vmax for”, “2-amino-3-phenylpropanoate by measuring concentration of test compound gives half-maximal activity” for “2-amino-3-phenylpropanoate”", "conditions": "1.5 h", "summary_of_the_method": "as §2"}, "[3]": {"biological_target": "T1, Prolyl endopeptidase FAP", "test": "as §1, with “as” for “as Vmax for”, “formation by measuring intrinsic clearance” for “formation”", "conditions": "1.5 h", "summary_of_the_method": "as §2"}, "[4]": {"biological_target": "T1, Prolyl endopeptidase FAP", "test": "Prodrug activation assessed as recombinant human FAP-alpha mediated (S)-((3S,5R,8R,9S,10S,11S,13R,14S,17R)-11,14-dihydroxy-10,13-dimethyl-12-oxo-17-(2-oxo-2H-pyran-5-yl)hexadecahydro-1H-cyclopenta[a]phenanthren-3-yl) 2-amino-3-phenylpropanoate formation at 40 umol/L after 6 hrs in presence of FAP-alpha inhibitor talabostat by UPLC-MS/MS analysis", "conditions": "40 µM", "summary_of_the_method": "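Prodrug at 40 μmol/L incubated with rhFAPα at 0.45 μg/mL in 0.2 mL buffer at 37 °C for 6 h, with bufalin at 2 μmol/L as internal standard. Stopped with acetonitrile and spun at 18 000g for 15 min. Released active form measured by UPLC-MS/MS via peak-area ratio against a standard curve of 0.625–40 μmol/L.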"}, "[5]": {"biological_target": "T1, Prolyl endopeptidase FAP", "test": "Prodrug activation assessed as recombinant human FAP-alpha mediated 5-((3S,5R,8R,9S,10S,11S,13R,14S,17R)-3-(2-(4-aminophenyl)acetyl)-11,14-dihydroxy-10,13-dimethyl-12-oxohexadecahydro-1H-cyclopenta[a]phenanthren-17-yl)-2H-pyran-2-one formation by measuring intrinsic clearance at 40 umol/L after 6 hrs by UPLC-MS/MS analysis", "conditions": "40 µM"}, "[6]": {"biological_target": "T1, Prolyl endopeptidase FAP", "test": "Prodrug activation assessed as recombinant human FAP-alpha mediated (2S,3S)-((3S,5R,8R,9S,10S,11S,13R,14S,17R)-11,14-dihydroxy-10,13-dimethyl-12-oxo-17-(2-oxo-2H-pyran-5-yl)hexadecahydro-1H-cyclopenta[a]phenanthren-3-yl) 2-amino-3-methylpentanoate by measuring concentration of test compound gives half-maximal activity formation after 90 mins by UPLC-MS/MS analysis", "conditions": "1.5 h", "summary_of_the_method": "as §2"}, "[7]": {"biological_target": "T1, Prolyl endopeptidase FAP", "test": "(§3) Prodrug activation assessed as Vmax for recombinant human FAP-alpha mediated (2S,3S)-((3S,5R,8R,9S,10S,11S,13R,14S,17R)-11,14-dihydroxy-10,13-dimethyl-12-oxo-17-(2-oxo-2H-pyran-5-yl)hexadecahydro-1H-cyclopenta[a]phenanthren-3-yl) 2-amino-3-methylpentanoate formation after 90 mins by UPLC-MS/MS analysis", "conditions": "1.5 h", "summary_of_the_method": "as §2"}, "[8]": {"biological_target": "T1, Prolyl endopeptidase FAP", "test": "as §3, with “as” for “as Vmax for”, “formation by measuring intrinsic clearance” for “formation”", "conditions": "1.5 h", "summary_of_the_method": "as §2"}},
  "data": [
    {"smiles": "C[C@]12CC[C@H](OC(=O)[C@H](Cc3ccccc3)NC(=O)[C@@H]3CCCN3C(=O)CNC(=O)OCc3ccccc3)C[C@H]1CC[C@@H]1[C@@H]2[C@H](O)C(=O)[C@]2(C)[C@@H](c3ccc(=O)oc3)CC[C@]12O", "values": [
      {"measurement": "Vmax", "setting": "[1]", "value": 0.366, "unit": "µmol/min/mg"},
      {"measurement": "S50", "setting": "[2]", "value": 8.64, "unit": "µmol/L"},
      {"measurement": "CL", "setting": "[3]", "value": 42360, "unit": "µL/min/mg"},
      {"measurement": "Drug metabolism", "setting": "[4]", "value": "Metabolite_Notdetected"}
    ]},
    {"smiles": "C[C@]12CC[C@H](OC(=O)Cc3ccc(NC(=O)[C@@H]4CCCN4C(=O)CNC(=O)OCc4ccccc4)cc3)C[C@H]1CC[C@@H]1[C@@H]2[C@H](O)C(=O)[C@]2(C)[C@@H](c3ccc(=O)oc3)CC[C@]12O", "values": [
      {"measurement": "CL", "setting": "[5]", "value": 7070, "unit": "µL/min/mg"}
    ]},
    {"smiles": "CC[C@H](C)[C@H](NC(=O)[C@@H]1CCCN1C(=O)CNC(=O)OCc1ccccc1)C(=O)O[C@H]1CC[C@@]2(C)[C@H](CC[C@@H]3[C@@H]2[C@H](O)C(=O)[C@]2(C)[C@@H](c4ccc(=O)oc4)CC[C@]32O)C1", "values": [
      {"measurement": "S50", "setting": "[6]", "value": 8.82, "unit": "µmol/L"},
      {"measurement": "Vmax", "setting": "[7]", "value": 0.014, "unit": "µmol/min/mg"},
      {"measurement": "CL", "setting": "[8]", "value": 1590, "unit": "µL/min/mg"}
    ]}
  ]
}
